Results gathered from unrelated publications.
Compare with care: the assays were run in different laboratories.
Target: Cyclin-dependent kinase 3 (CDK3, Homo sapiens, UniProt Q00526)

CC(=O)N1CCC(c2ccc(C(=O)NC3=NCCN3)cc2C(F)(F)F)CC1  remaining binding (cell-free assay, competition with immobilised ligand; 1 µM): 100%
CC(C)(C)c1ccc(-c2nc(CBr)nn2-c2cccc(O)c2)cc1  remaining binding (cell-free assay, competition with immobilised ligand; 10 µM): 100%
CS(=O)(=O)c1cc(C2(NC(=O)c3cncc4c3cnn4-c3ccc(F)cc3)CC2)ccn1  remaining binding (cell-free assay, competition with immobilised ligand; 1 µM): 81%
O=C(c1ccc(Nc2ncc(Cl)c(-c3ccc(Cl)s3)n2)cc1)N1CCC(N2CCCC2)CC1  remaining binding (binding, competition with immobilised ligand; 1 µM): 47%
C[C@@H]1CN(c2ccc3ncc(-c4ccc5[nH]nc(C6CC6)c5c4)n3n2)C[C@H](C)O1  remaining binding (binding, competition with immobilised ligand; 0.5 µM): 90%
CN(c1nccc(-c2cnn3ncccc23)n1)C1CC1  remaining binding (binding; 1 µM): 100%
O=C(c1ccc(Nc2ncc(Cl)c(-c3cc4ccccc4s3)n2)cc1)N1CCC(N2CCCC2)CC1  remaining binding (binding, competition with immobilised ligand; 1 µM): 48%
CCCOc1ccc([C@@H]2[C@@H](C(=O)O)[C@H](c3ccc4c(c3)OCO4)CN2CC(=O)Nc2c(CC)cccc2CC)cc1  remaining binding (cell-free assay, competition with immobilised ligand; 1 µM): 100%
CC1CCCN1c1nccc(-c2cnn3ncccc23)n1 (stereo not drawn)  remaining binding (binding; 1 µM): 100%
CCN1CCN(Cc2ccc(C(=O)Nc3ccc(C)c(Oc4ccc5c(c4)CC(=O)N5)c3)cc2C(F)(F)F)CC1  remaining binding (binding, competition with immobilised ligand; 1 µM): 100%
CN(C)c1ncc(F)c(-c2cnn3ncccc23)n1  remaining binding (binding; 1 µM): 82%
CCS(=O)(=O)c1cc2cc(C[C@](O)(CC(C)(C)c3ccc(F)cc3C(N)=O)C(F)(F)F)[nH]c2cn1  remaining binding (cell-free assay, competition with immobilised ligand; 1 µM): 100%
c1cncc(-c2cccc(Nc3nccc(NC4CCCCC4)n3)c2)c1  remaining binding (binding, competition with immobilised ligand; 10 µM): 76%
C[C@@H](c1cccc(C#N)c1)n1cc(Cl)cc(C(N)=O)c1=N  remaining binding (cell-free assay, competition with immobilised ligand; 1 µM): 100%
Cc1cnn2ncc(-c3ccnc(N(C)C)n3)c2c1  remaining binding (binding; 1 µM): 86%
O=C(NCC1CCOCC1)c1n[nH]cc1NC(=O)c1c(F)cccc1F  remaining binding (binding, competition with immobilised ligand; 1 µM): 75%
CN(C)c1nccc(-c2cnn3ncccc23)n1  remaining binding (binding; 1 µM): 78%
N#Cc1ccc(Nc2ccc3[nH]c(=O)[nH]c3c2)c(Cl)c1  remaining binding (cell-free assay, competition with immobilised ligand; 1 µM): 100%
c1cnn2ncc(-c3ccnc(N4CCC45COC5)n3)c2c1  remaining binding (binding; 1 µM): 74%
CNC(=O)[C@@H]1CC[C@@H](n2c(-c3ccc4cnccc4c3)nc3ccc(C(=O)NCc4cccc(C(N)=O)c4)cc32)C1  remaining binding (binding, competition with immobilised ligand; 1 µM): 89%
COc1ncc2cc3ccccc3nc2c1C#N  remaining binding (cell-free assay, competition with immobilised ligand; 5 µM): 100%
